From ChEMBL document CHEMBL1681731, “Synthesis, in vitro anti-inflammatory and cytotoxic evaluation, and mechanism of action studies of 1-benzoyl-β-carboline and 1-benzoyl-3-carboxy-β-carboline derivatives” (Bioorg Med Chem, 2011)
pEC50, pIC50: −log10 of the molar value. Active and inactive are the calls of the source. No cut-off for these calls is given here.

Experiments:
RAW264.7 [1] = assay: Antiinflammatory activity against mouse RAW264.7 cells assessed as reduction of lipopolysaccharide/interferon-gamma induced PGE2 production at 10 uM after 18 hrs; type: functional; conditions: RAW264.7, 18 h
Outline: (§1)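 RAW 264.7 macrophages (passages 9–20) stimulated with LPS/IFN-γ; compound tested at 1, 3 and 10 µM. Supernatant PGE2 measured by competitive EIA: anti-PGE2 antibody plus peroxidase-PGE2 tracer, 1 h RT; TMB/H2O2 30 min; H2SO4 stop; A450. Results given as % inhibition.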

[2] = Cytotoxicity activity against human KBVIN cells assessed as growth inhibition at 10 ug/ml after 72 hrs sulforhodamine B assay; type: functional
Outline: (§2)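 Cells kept in RPMI-1640/10% FBS with antibiotics at 37 °C, 5% CO2. Trypsinized cells seeded and given compound from DMSO-diluted stock. Incubated 72 h, then fixed with 10% TCA. Stained 10 min with 0.4% sulforhodamine B in 1% HOAc, washed, dye dissolved in 10 mM Trizma. A515 read; growth relative to net protein increase of controls.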

RAW264.7 [3] = assay: Antiinflammatory activity against mouse RAW264.7 cells assessed as reduction of lipopolysaccharide/interferon-gamma induced PGE2 production at 1 uM by EIA; type: functional; outline: as §1
KB = assay: Cytotoxicity activity against human KB cells assessed as growth inhibition at 10 ug/ml after 72 hrs sulforhodamine B assay; type: functional; outline: as §2
A549 = assay: Cytotoxicity activity against human A549 cells assessed as growth inhibition at 10 ug/ml after 72 hrs sulforhodamine B assay; type: functional; conditions: A549, 72 h; outline: as §2
[4] = Antiinflammatory activity against human neutrophil assessed as inhibition of N-formyl-l-methionyl phenylalanine/cytochalasin B-induced elastase release; type: functional, cell-based
Outline: (§3)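 Neutrophils (6 × 10^5/mL) supplemented with 100 µM MeO-Suc-Ala-Ala-Pro-Val-p-nitroanilide, equilibrated 2 min at 37 °C, then given drug or 0.1% DMSO vehicle for 5 min. Activated with 100 nM FMLP plus 0.5 µg/mL cytochalasin B. Absorbance at 405 nm followed continuously. Release expressed as percent of drug-free activated control. IC50 computed; mean ± SEM, n = 3.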

RAW264.7 [5] = assay: Antiinflammatory activity against mouse RAW264.7 cells assessed as reduction of lipopolysaccharide/interferon-gamma induced PGE2 production at 3 uM after 18 hrs; type: functional; conditions: RAW264.7, 18 h; outline: as §1
[6] = Antiinflammatory activity against mouse […] cells assessed as inhibition of lipopolysaccharide/interferon-gamma induced nitric oxide production; type: functional, cell-based; conditions: Mus musculus; read-out: EC50
Outline: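 RAW 264.7 cells in DMEM/10% FCS, passages 9–20. Nitrite induced by LPS (1 µg/mL) plus IFN-γ (50 U/mL) for 18 h with or without compound. Griess reagent (1% sulfanilamide, 0.1% naphthylenediamine in 5% H3PO4) read at OD550. EC50 calculated.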

Mus musculus = species on record: Mus musculus; assay: (§4) Cytotoxicity against mouse […] cells by MTT assay; type: functional
Outline: (§5)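 Viability of RAW 264.7 cells taken as mitochondrial reduction of MTT to formazan. Formazan read at OD550.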

DU-145 = assay: Cytotoxicity activity against human DU145 cells assessed as growth inhibition at 10 ug/ml after 72 hrs sulforhodamine B assay; type: functional; conditions: DU-145, 72 h; outline: as §2
[7] = Antiinflammatory activity against human neutrophil assessed as inhibition of N-formyl-l-methionyl phenylalanine/cytochalasin B-induced superoxide anion generation by spectrophotometry; type: functional, cell-based
Outline: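 Ferricytochrome c (0.5 mg/mL) reduction, SOD-inhibitable, with 1 mM Ca2+. Neutrophils (6 × 10^5 cells/mL) equilibrated 2 min at 37 °C, then drug or 0.1% DMSO for 5 min. Cytochalasin B 1 µg/mL preincubation, then 100 nM FMLP for 3 min. A550 monitored continuously with stirring. IC50 computed; mean ± SEM, n = 3.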

[8] = Therapeutic index, ratio of CC50 for mouse […] cells to EC50 for inhibition of lipopolysaccharide/interferon-gamma induced nitric oxide production in mouse […] cells; type: cell-based; conditions: read-out: TI
[9] = Antiinflammatory activity against cytochalasin B pretreated human neutrophil assessed as inhibition of elastase release; type: functional; outline: as §3
[10] = as §4; type: functional; outline: as §5
[11] = tested on: Radical scavenging activity; assay: Antioxidant activity assessed as residual DPPH radical scavenging activity; type: functional
RAW264.7 [12] = assay: Inhibition of lipopolysaccharide/interferon gamma-induced iNOS expression in mouse RAW264.7 cells by Western blot analysis; type: functional, cell-based
Outline: (§6)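 RAW 264.7 cells lysed in ice-cold RIPA buffer (25 mM Tris–HCl pH 7.2, SDS, Triton, deoxycholate, protease/phosphatase inhibitors). Protein assayed, run on 7.5% SDS-PAGE and transferred to nitrocellulose. Probed for iNOS or COX2 with HRP-anti-IgG secondary, detected by ECL. Blot re-probed for α-tubulin.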

Neutrophil [13] = assay: Antiinflammatory activity against human neutrophil assessed as inhibition of N-formyl-l-methionyl phenylalanine-induced phosphorylation of JNK by Western blot analysis; type: functional, cell-based
Outline: (§7)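 Neutrophils given drug for 5 min at 37 °C, then FMLP (0.1 µM) for 0.5 min. Stopped on ice and centrifuged at 4 °C. Pellets lysed in HEPES pH 7.4 Triton buffer with phosphatase and protease inhibitors; 14,000 g 20 min spin. Lysate proteins run on 12% SDS-PAGE, immunoblotted, detected by ECL.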

Neutrophil [14] = assay: Antiinflammatory activity against human neutrophil assessed as inhibition of N-formyl-l-methionyl phenylalanine-induced phosphorylation of AKT by Western blot analysis; type: functional, cell-based; outline: as §7
RAW264.7 [15] = assay: Inhibition of lipopolysaccharide/interferon gamma-induced COX2 expression in mouse RAW264.7 cells by Western blot analysis; type: functional, cell-based; outline: as §6

Structure (SMILES)	inhibition at 10 µM (RAW264.7 [1]) [%]	GI50 [2] [µM]	inhibition at 1 µM (RAW264.7 [3]) [%]	GI50 (KB) [µM]	GI50 (A549) [µM]	pIC50 [4]	inhibition at 3 µM (RAW264.7 [5]) [%]	pEC50 [6]	CC50 (Mus musculus)	GI50 (DU-145) [µM]	pIC50 [7]	selectivity ratio [8]	INH [9] [µM]	CC50 [10] [µM]	Activity [11]	Activity (RAW264.7 [12])	inhibition (Neutrophil [13])	inhibition (Neutrophil [14])	Activity (RAW264.7 [15])
CC(=O)c1nc(C(=O)O)cc2c1[nH]c1ccccc12	0	> 40	0	> 40	> 40	< 4.52	0	6.60	Non-toxic	> 40	< 4.52								
Cc1ccc(C(O)c2nccc3c2[nH]c2ccccc23)cc1 (stereo not given)		9.29	15	20.6	26.6	< 4.52	29	5.31	Non-toxic	13.8	< 4.52	> 100							
COc1cccc(C(=O)c2nccc3c2[nH]c2ccccc23)c1	98	> 40	0	> 40	> 40		71	5.53		> 40	< 4.52	6	13.2	16.3					
Cc1ccccc1C(=O)c1nc(C(=O)O)cc2c1[nH]c1ccccc12	100	> 40	0	> 40	> 40	4.83	82	5.59		> 40	5.27	> 2000			inactive				
O=C(O)c1cc2c([nH]c3ccccc32)c(C(=O)c2ccc([N+](=O)[O-])cc2)n1	100	> 40	0	> 40	> 40	5.21	92	5.53		> 40	5.18	5		15	inactive				
O=C(O)c1cc2c([nH]c3ccccc32)c(C(=O)c2ccccc2Br)n1	96	> 40	0	> 40	> 40	5.51	78	5.16		> 40	5.27	75		524	inactive				
O=C(O)c1cc2c([nH]c3ccccc32)c(C(=O)c2ccccc2[N+](=O)[O-])n1	100	> 40	0	> 40	> 40	4.88	97	5.54		> 40	4.75	4		12.8	inactive				
O=C(O)c1cc2c([nH]c3ccccc32)c(C(=O)c2ccccc2)n1	90	> 40	0	> 40	> 40	4.87	12	5.44		> 40	4.75	155		564	inactive				
O=C(O)c1cc2c([nH]c3ccccc32)c(C(=O)c2cccc(Br)c2)n1		> 40	100	> 40	> 40	5.56	100	6.24		> 40	5.69	51		29.4	inactive	Active	Active	Active	Active
Cc1cccc(C(=O)c2nccc3c2[nH]c2ccccc23)c1		> 40	97	> 40	> 40	< 4.52	100	6.70		> 40	< 4.52	120		23.7		Active			Active
Cc1ccc(C(=O)c2nc(C(=O)O)cc3c2[nH]c2ccccc23)cc1		> 40	100	> 40	> 40	5.50	100	6.30		> 40	5.20	35		17.7	inactive				
CC(=O)c1nccc2c1[nH]c1ccccc12	59	> 40	0	> 40	> 40	< 4.52	0	5.18	Non-toxic	> 40	5.30								
